Laboratory results published in ChEMBL document CHEMBL5620421, “2,6-Disubstituted 7-(naphthalen-2-ylmethyl)-7H-purines as a new class of potent antitubercular agents inhibiting DprE1” (Eur J Med Chem, 2023).
In brackets after ≈: the same amount, converted by molar mass. Activity calls are given as the source filed them. No cut-off for these calls is given here.

What was measured:
[1] = system: Mycobacterium tuberculosis; test: Antitubercular activity against Mycobacterium tuberculosis CNCTC My 331/88 (H37Rv) assessed as inhibition of bacterial growth measured after 14 days of incubation by Sulas semisynthetic medium based assay; type: functional; settings: 336 h, time 14 day
Method in brief: (§1)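 Micromethod MIC in Sula's semisynthetic medium. MIC is the lowest concentration inhibiting >99% of the mycobacterial population. Isoniazid was the standard drug.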

[2] = system: Mycobacterium tuberculosis; test: Antitubercular activity against Mycobacterium tuberculosis CNCTC My 331/88 (H37Rv) assessed as inhibition of bacterial growth measured after 21 days of incubation by Sulas semisynthetic medium based assay; type: functional; settings: 504 h, time 21 day; method in brief: as §1
[3] = system: Mycobacterium kansasii; test: Antitubercular activity against Mycobacterium kansasii CNCTC My 235/80 assessed as inhibition of bacterial growth measured after 7 days of incubation by Sulas semisynthetic medium based assay; type: functional; settings: CNCTC My 235/80, 168 h, time 7 day
Method in brief: (§2)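 Micromethod in Sula's semisynthetic medium. MIC is the lowest concentration inhibiting >99% of the mycobacterial population. Isoniazid was the standard.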

[4] = system: Mycobacterium kansasii; test: Antitubercular activity against Mycobacterium kansasii CNCTC My 235/80 assessed as inhibition of bacterial growth measured after 21 days of incubation by Sulas semisynthetic medium based assay; type: functional; settings: CNCTC My 235/80, 504 h, time 21 day; method in brief: as §2
[5] = system: Mycobacterium tuberculosis; test: Antimycobacterial activity against XDR clinical isolate Mycobacterium tuberculosis PRAHA 4 assessed as inhibition of mycobacterial growth measured after 14 to 21 days of incubation by Sulas semisynthetic medium based assay; type: functional; settings: time 14-21 day
Method in brief: (§3)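 Clinical MDR/XDR M. tuberculosis isolates were tested by the Sula's semisynthetic medium micromethod. Compounds in DMSO at 1000 to 0.5 μmol/L, in twofold-type steps. Incubation at 37 °C, read at 14 and 21 days. MIC99 is the lowest concentration inhibiting >99% of growth. Drug resistance or susceptibility of each isolate is to amikacin, clofazimine, gentamicin, ofloxacin, streptomycin and the others listed.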

[6] = system: Mycobacterium tuberculosis; test: Antimycobacterial activity against MDR clinical isolate Mycobacterium tuberculosis PRAHA 131 assessed as inhibition of mycobacterial growth measured after 14 to 21 days of incubation by Sulas semisynthetic medium based assay; type: functional; settings: time 14-21 day; method in brief: as §3
[7] = system: Mycobacterium tuberculosis; test: Antimycobacterial activity against XDR clinical isolate Mycobacterium tuberculosis PRAHA 131 assessed as inhibition of mycobacterial growth measured after 14 to 21 days of incubation by Sulas semisynthetic medium based assay; type: functional; settings: time 14-21 day; method in brief: as §3
[8] = system: Mycobacterium tuberculosis; test: Antimycobacterial activity against XDR clinical isolate Mycobacterium tuberculosis 9449/2007 assessed as inhibition of mycobacterial growth measured after 14 to 21 days of incubation by Sulas semisynthetic medium based assay; type: functional; settings: time 14-21 day; method in brief: as §3
[9] = system: Mycobacterium tuberculosis; test: Antimycobacterial activity against MDR clinical isolate Mycobacterium tuberculosis 234/2005 assessed as inhibition of mycobacterial growth measured after 14 to 21 days of incubation by Sulas semisynthetic medium based assay; type: functional; settings: time 14-21 day; method in brief: as §3
[10] = system: Mycobacterium tuberculosis; test: Antimycobacterial activity against XDR clinical isolate Mycobacterium tuberculosis 234/2005 assessed as inhibition of mycobacterial growth measured after 14 to 21 days of incubation by Sulas semisynthetic medium based assay; type: functional; settings: time 14-21 day; method in brief: as §3
[11] = system: Mycobacterium tuberculosis; test: Antimycobacterial activity against XDR clinical isolate Mycobacterium tuberculosis 7357/1998 assessed as inhibition of mycobacterial growth measured after 14 to 21 days of incubation by Sulas semisynthetic medium based assay; type: functional; settings: time 14-21 day; method in brief: as §3
[12] = system: Mycobacterium tuberculosis; test: Antimycobacterial activity against MDR clinical isolate Mycobacterium tuberculosis 8666/2010 assessed as inhibition of mycobacterial growth measured after 14 to 21 days of incubation by Sulas semisynthetic medium based assay; type: functional; settings: time 14-21 day; method in brief: as §3
[13] = system: Mycobacterium tuberculosis; test: Antimycobacterial activity against XDR clinical isolate Mycobacterium tuberculosis 8666/2010 assessed as inhibition of mycobacterial growth measured after 14 to 21 days of incubation by Sulas semisynthetic medium based assay; type: functional; settings: time 14-21 day; method in brief: as §3
[14] = system: HepG2; test: Cytotoxicity against human HepG2 cells assessed as cell viability incubated for 72 hrs by MTT spectrophotometric analysis; type: functional, cell-based; settings: HepG2, 72 h
Method in brief: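 HepG2 or rat H9c2 cells in DMEM with FBS, seeded at 10,000 cells/well. Treated 24 h later for 72 h, with 0.1% DMSO vehicle and 1% Triton X-100 as controls. MTT added (3 mg/mL solution) for 2 h at 37 °C, then cells lysed in isopropanol/0.1 M HCl/5% Triton X-100. Read at 570 nm minus 690 nm. Viability expressed as % of vehicle; IC50 derived where reached. At least four independent experiments.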

[15] = Aqueous solubility of compound incubated for 20 mins by UV-Visible spectrophotometric analysis; type: physicochemical; settings: buffer
Method in brief: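 Solubility in ultrapure water containing 5% DMSO. Absorbance taken at each compound's λmax and compared with a six-point calibration made by serial dilution of a 50 μM standard, fitted by linear regression. Over-saturated solutions were sonicated at 37 °C for 10 min and centrifuged at 8000 RPM for 10 min. Supernatant absorbance was read, after dilution with 5% DMSO/water if above the calibration range.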

[16] = Half life in human liver microsomes at 3 uM incubated for 5 to 45 min in presence of NADPH by LC-MS analysis; type: ADME, Microsome; settings: time 5-45 min
[17] = Intrinsic clearance in human liver microsomes at 3 uM incubated for 5 to 45 min in presence of NADPH by LC-MS analysis; type: ADME, Microsome; settings: time 5-45 min, read-out: CLH
[18] = system: Staphylococcus aureus; test: Antibacterial activity against Staphylococcus aureus C1947 assessed as inhibition of bacterial growth incubated for 24 to 48 hrs by microdilution broth method; type: functional, organism-based; settings: time 24-48 hrs
Method in brief: (§4)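 Clinical isolates kept at –70 °C and subcultured twice on Mueller-Hinton agar, using the second subculture. Broth microdilution in Mueller-Hinton broth at pH 7.4 with two-fold serial compound dilutions and DMSO ≤1% final. Inoculum was 10 μL of a 1.5 × 10⁸ CFU/mL suspension. Incubated at 36 °C ± 1 °C and read at 24 h and 48 h. MIC taken as 95% growth inhibition.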

[19] = system: Staphylococcus aureus; test: Antibacterial activity against methicilin-resistant Staphylococcus aureus C1923 assessed as inhibition of bacterial growth incubated for 24 to 48 hrs by microdilution broth method; type: functional, organism-based; settings: time 24-48 hrs
Method in brief: (§5)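 Clinical isolates, stored at −70 °C, were passaged twice on Mueller-Hinton agar. Broth microdilution in Mueller-Hinton broth, pH 7.4, with twofold serial dilutions. DMSO was at most 1% final. Inoculum 1.5 × 10⁸ CFU/mL suspension. MIC is 95% growth inhibition, read after 24 and 48 h at 36 °C.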

[20] = system: Staphylococcus epidermidis; test: Antibacterial activity against Staphylococcus epidermidis C1936 assessed as inhibition of bacterial growth incubated for 24 to 48 hrs by microdilution broth method; type: functional, organism-based; settings: time 24-48 hrs; method in brief: as §4
[21] = system: Enterococcus faecium; test: Antibacterial activity against vancomycin-resistant Enterococcus faecium assessed as inhibition of bacterial growth incubated for 24 to 48 hrs by microdilution broth method; type: functional, organism-based; settings: time 24-48 hrs; method in brief: as §5
[22] = system: Klebsiella pneumoniae; test: Antibacterial activity against ESBL negative Klebsiella pneumoniae C1950 assessed as inhibition of bacterial growth incubated for 24 to 48 hrs by microdilution broth method; type: functional, organism-based; settings: time 24-48 hrs; method in brief: as §4
[23] = system: Pseudomonas aeruginosa; test: Antibacterial activity against multidrug-resistant Pseudomonas aeruginosa A1245 assessed as inhibition of bacterial growth incubated for 24 to 48 hrs by microdilution broth method; type: functional, organism-based; settings: time 24-48 hrs; method in brief: as §5

Row | Compound | MIC99 [1] [µM] | MIC99 [2] [µM] | MIC99 [3] [µM] | MIC99 [4] [µM] | MIC99 [5] [µM] | MIC99 [6] [µM] | MIC99 [7] [µM] | MIC99 [8] [µM] | MIC99 [12] [µM] | MIC99 [13] [µM] | IC50 [14] [µM] | solubility at 20 min [15] [µM] | half-life at 3 µM [16] [min] | microsomal CLint at 3 µM [17] [µL/min/mg] | Activity [18] | Activity [19] | Activity [20] | Activity [21] | Activity [22] | Activity [23] | also measured
1 | O=c1[nH]c(N2CCSCC2)nc2ncn(Cc3ccc4ccccc4c3)c12 | 2 (≈ 0.755 µg/mL) | 4 (≈ 1.51 µg/mL) | 32 (≈ 12.1 µg/mL) | 125 (≈ 47.2 µg/mL) | 16 (≈ 6.04 µg/mL) | 8 (≈ 3.02 µg/mL) | 16 (≈ 6.04 µg/mL) | 16 (≈ 6.04 µg/mL) | 8 (≈ 3.02 µg/mL) | 8 (≈ 3.02 µg/mL) | > 50 | 9.3 (≈ 3.51 µg/mL) | 10.9 | 127 | inactive | inactive | inactive | inactive | inactive | inactive | MIC99 [9]: 16 µM (≈ 6.04 µg/mL); MIC99 [10]: 16 µM (≈ 6.04 µg/mL); MIC99 [11]: 16 µM (≈ 6.04 µg/mL)
2 | c1ccc(CNc2nc(N3CCOCC3)nc3ncn(Cc4ccc5ccccc5c4)c23)cc1 | 2 (≈ 0.901 µg/mL) | 4 (≈ 1.8 µg/mL) | 4 (≈ 1.8 µg/mL) | 8 (≈ 3.6 µg/mL) | 4 (≈ 1.8 µg/mL) | 4 (≈ 1.8 µg/mL) | 4 (≈ 1.8 µg/mL) | 4 (≈ 1.8 µg/mL) | 4 (≈ 1.8 µg/mL) | 4 (≈ 1.8 µg/mL) |  | 58.9 (≈ 26.5 µg/mL) | 19.3 | 72.1 | inactive | inactive | inactive | inactive | inactive | inactive | MIC99 [9]: 2 µM (≈ 0.901 µg/mL); MIC99 [10]: 4 µM (≈ 1.8 µg/mL); MIC99 [11]: 4 µM (≈ 1.8 µg/mL)
3 | CCOc1nc(N2CCOCC2)nc2ncn(Cc3ccc4ccccc4c3)c12 | 1 (≈ 0.389 µg/mL) | 2 (≈ 0.779 µg/mL) | 8 (≈ 3.12 µg/mL) | 16 (≈ 6.23 µg/mL) |  | 2 (≈ 0.779 µg/mL) | 4 (≈ 1.56 µg/mL) | 4 (≈ 1.56 µg/mL) | 2 (≈ 0.779 µg/mL) | 2 (≈ 0.779 µg/mL) | 33.1 | 81.3 (≈ 31.7 µg/mL) | 56.8 | 24.4 | inactive | inactive | inactive | inactive | inactive | inactive | 
4 | CCNc1nc(N2CCOCC2)nc2ncn(Cc3ccc4ccccc4c3)c12 | 1 (≈ 0.388 µg/mL) | 1 (≈ 0.388 µg/mL) | 4 (≈ 1.55 µg/mL) | 8 (≈ 3.11 µg/mL) |  | 2 (≈ 0.777 µg/mL) | 4 (≈ 1.55 µg/mL) | 4 (≈ 1.55 µg/mL) | 2 (≈ 0.777 µg/mL) | 2 (≈ 0.777 µg/mL) | > 50 | 150 (≈ 58.4 µg/mL) | 51.3 | 27 | inactive | inactive | inactive | inactive | inactive | inactive | 
5 | O=c1[nH]c(N2CCOCC2)nc2ncn(Cc3ccc4ccccc4c3)c12 | 4 (≈ 1.45 µg/mL) | 4 (≈ 1.45 µg/mL) | 32 (≈ 11.6 µg/mL) | 125 (≈ 45.2 µg/mL) | 32 (≈ 11.6 µg/mL) | 32 (≈ 11.6 µg/mL) | 32 (≈ 11.6 µg/mL) | 64 (≈ 23.1 µg/mL) | 32 (≈ 11.6 µg/mL) | 64 (≈ 23.1 µg/mL) | 59 | 46.9 (≈ 16.9 µg/mL) | 110 | 12.6 | inactive | inactive | inactive | inactive | inactive | inactive | MIC99 [9]: 16 µM (≈ 5.78 µg/mL); MIC99 [10]: 32 µM (≈ 11.6 µg/mL); MIC99 [11]: 64 µM (≈ 23.1 µg/mL)
